Experimental data taken from ChEMBL document CHEMBL2413079, “Synthesis of novel psoralen analogues and their in vitro antitumor activity” (2013).

Tests used:
Assay type in all cases: functional
MDA-MB-231 = assay: Growth inhibition of human MDA-MB-231 cells after 48 hrs by MTS assay; conditions: MDA-MB-231, 48 h
Summary of the method: (§1)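 Cells grown in DMEM with 10% FBS (15% FBS for TCC-SUP) and 1% penicillin/streptomycin. DMSO stocks freshly diluted in medium; five concentrations tested over 48 h exposure. MTS reagent added for 2 h at 37 °C, 5% CO2, then absorbance read at 490 nm. Viability taken as % of control; GI50 from dose–response curve. Three independent cultures, 4 wells per concentration.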

TCC-SUP = assay: Growth inhibition of human TCCSUP cells after 48 hrs by MTS assay; summary of the method: as §1
HeLa = assay: Growth inhibition of human HeLa cells after 48 hrs by MTS assay; summary of the method: as §1

| Structure (SMILES) | GI50 (MDA-MB-231) [nM] | GI50 (TCC-SUP) [nM] | GI50 (HeLa) [nM] |
| --- | --- | --- | --- |
| Cc1cc(=O)oc2cc3[nH]c4ccccc4c3cc12 | 78 | 66 | 42 |
| O=C(O)c1cc2c(ccc3c4ccccc4[nH]c23)oc1=O | 265 | 18 | 47 |
| Cc1cc(=O)oc2cc3c(cc12)oc1ccccc13 | 60 | 41 | 35 |
| O=c1ccc2c(ccc3c4ccccc4[nH]c23)o1 | 230 | 27 | 46 |
| CCOC(=O)c1cc2c(ccc3c4ccccc4[nH]c23)oc1=O | 413 | 30 | 37 |
